From ChEMBL document CHEMBL1135602 (J Med Chem, 2002)
Values joined by “and” are separate entries in the source; they are usually repeats but may differ in a detail not shown here. Equal values may be shown once. Active and inactive are the calls of the source. The calls are words filed in the database; no cut-off is given here.

What was measured:
[1] = system: Vero; experiment: (§1) Cytotoxicity by the selective inhibition against African green monkey kidney […] (vero cells).; assay type: functional, cell-based; conditions: Chlorocebus sabaeus
[2] = system: BC; experiment: Cytotoxicity against human breast cancer cells.; assay type: functional, cell-based
[3] = target: Bifunctional dihydrofolate reductase-thymidylate synthase (Plasmodium falciparum K1) (UniProt P13922); experiment: Inhibition of the C59R+S108N mutant of dihydrofolate reductase (DHFR)relative to Tmp
How it was run: (§2)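 Assayed at 25 °C in 50 mM TES pH 7.0, 75 mM β-mercaptoethanol, 1 mg/mL BSA, with 100 µM H2folate and 100 µM NADPH. A340 was followed. Ki was derived from IC50 = Ki(1+[S]/Km), assuming competitive inhibition.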

[4] = target: Bifunctional dihydrofolate reductase-thymidylate synthase (Plasmodium falciparum K1) (UniProt P13922); experiment: Inhibition of S108N mutant dihydrofolate reductase (DHFR)relative to Tmp; how it was run: as §2
[5] = system: Plasmodium falciparum; experiment: Safety ratio as cytotoxicity in vero cells relative to IC50 TM4; assay type: functional
[6] = system: Bifunctional dihydrofolate reductase-thymidylate synthase (Plasmodium falciparum K1), P13922 [UNDEFINED MUTATION]; experiment: Ratio of Inhibition of the S108N mutant of dihydrofolate reductase (DHFR) to inhibition of wild type dihydrofolate reductase.
[7] = Safety ratio is cytotoxicity to vero cells/IC50 K1; assay type: toxicity, cell-based; conditions: monkey
How it was run: (§3)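 Ratio of the cytotoxicity IC50 (vero, KB or BC cells, Skehan protocol) to the antiplasmodial IC50 against K1CB1 (C59R+S108N DHFR). […] Label was added at 24 h and cultures ran a further 18-24 h. Final DMSO was 0.1%.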

[8] = Safety ratio is cytotoxicity to vero cells/IC50 k1.; assay type: toxicity, cell-based; conditions: monkey, read-out: Safety ratio; how it was run: as §3
[9] = system: KB; experiment: Cytotoxicity against human epidermoid carcinoma KB cell.; assay type: functional, cell-based
[10] = system: Plasmodium falciparum; experiment: IC50 ratio against Plasmodium falciparum K1CB1/TM4; assay type: functional
[11] = target: Bifunctional dihydrofolate reductase-thymidylate synthase (Plasmodium falciparum K1, UniProt P13922); experiment: Inhibition of the C59R+S108N mutant of dihydrofolate reductase (DHFR)
How it was run: (§4)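 Assay at 25 °C: 50 mM TES pH 7.0, 75 mM β-mercaptoethanol, 1 mg/mL BSA, 100 µM H2folate and 100 µM NADPH. NADPH oxidation followed at 340 nm. Ki derived from IC50 as Ki(1+[S]/Km), assuming competitive inhibition.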

[12] = target: Bifunctional dihydrofolate reductase-thymidylate synthase (Plasmodium falciparum K1, UniProt P13922, S108N); experiment: Inhibition of the S108N mutant of dihydrofolate reductase (DHFR); how it was run: as §4
[13] = target: Bifunctional dihydrofolate reductase-thymidylate synthase (Plasmodium falciparum K1) (UniProt P13922); experiment: Inhibition of the wild-type dihydrofolate reductase (DHFR) relative to Tmp; how it was run: as §2
[14] = system: Plasmodium falciparum; experiment: In vitro antiplasmodial activity (IC50) against Plasmodium falciparum wtTM4/8.2; assay type: functional, organism-based
[15] = system: Bifunctional dihydrofolate reductase-thymidylate synthase (Plasmodium falciparum K1), P13922 [UNDEFINED MUTATION]; experiment: Ratio of Inhibition of the C59R+S108N mutant of dihydrofolate reductase (DHFR) to inhibition of wild type dihydrofolate reductase.
[16] = system: Plasmodium falciparum; experiment: In vitro relative antiplasmodial activity (IC50) compared to Pyr against Plasmodium falciparum TM4/8.2 wild-type; assay type: functional
[17] = system: Plasmodium falciparum; experiment: Relative antiplasmodial activity (IC50) compared to Pyr against Plasmodium falciparum K1CB1 DHFR double-mutant (C59R/S108N); assay type: functional
[18] = target: Bifunctional dihydrofolate reductase-thymidylate synthase (Plasmodium falciparum K1) (UniProt P13922); experiment: (§5) Inhibition of the wild-type dihydrofolate reductase (DHFR) relative to Pyr.; how it was run: as §2
[19] = target: Bifunctional dihydrofolate reductase-thymidylate synthase (Plasmodium falciparum K1) (UniProt P13922); experiment: as §5; how it was run: as §2; remark: listed apart in the source
[20] = target: Bifunctional dihydrofolate reductase-thymidylate synthase (Plasmodium falciparum K1) (UniProt P13922); experiment: Inhibition of the C59R+S108N mutant of dihydrofolate reductase (DHFR) relative to Pyr.; how it was run: as §2
[21] = Safety ratio is cytotoxicity to BC cells/IC50 K1.; assay type: toxicity, cell-based; conditions: human, BC cells (breast cancer); read-out: Safety ratio; how it was run: as §3
[22] = target: T1, Dihydrofolate reductase (Homo sapiens) (UniProt P00374); experiment: Cytotoxicity by selective inhibition against human dihydrofolate reductase (DHFR);NA is no inhibition
T1 sequence (whole entry): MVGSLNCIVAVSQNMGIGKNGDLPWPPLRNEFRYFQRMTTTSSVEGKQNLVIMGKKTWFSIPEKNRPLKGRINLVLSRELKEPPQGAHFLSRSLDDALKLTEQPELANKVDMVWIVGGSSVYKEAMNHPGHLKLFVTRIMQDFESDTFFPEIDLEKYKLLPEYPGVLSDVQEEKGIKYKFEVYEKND

[23] = Safety ratio is cytotoxicity to KB cells/IC50 TM4.; assay type: toxicity, cell-based; conditions: human, KB cells (epidermoid carcinoma); read-out: Safety ratio
How it was run: (§6)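 Ratio of the cytotoxicity IC50 (KB or BC cells, Skehan protocol) to the antiplasmodial IC50 against TM4/8.2 (wild-type DHFR). […] Label was added after 24 h and cultures ran a further 18-24 h.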

[24] = Safety ratio is cytotoxicity to BC cells/IC50 TM4.; assay type: toxicity, cell-based; conditions: human, BC cells (breast cancer); read-out: Safety ratio; how it was run: as §6
[25] = Safety ratio is cytotoxicity to vero cells/IC50 K1.; assay type: toxicity, cell-based; conditions: monkey, read-out: Safety ratio; how it was run: as §3
[26] = Safety ratio is cytotoxicity to KB cells/IC50 K1.; assay type: toxicity, cell-based; conditions: human, KB cells (epidermoid carcinoma); read-out: Safety ratio; how it was run: as §3
[27] = target: Bifunctional dihydrofolate reductase-thymidylate synthase (Plasmodium falciparum K1) (UniProt P13922); experiment: Inhibition of Plasmodium falciparum wild-type dihydrofolate reductase (DHFR) relative to Pyrimethamine.
[28] = target: T2, Dihydrofolate reductase (Homo sapiens, UniProt P00374); experiment: Cytotoxicity by selective inhibition against human dihydrofolate reductase (DHFR).
T2 sequence (P00374 whole entry): T1 sequence (whole entry)

[29] = Safety ratio is cytotoxicity to KB cells/IC50 K1; assay type: toxicity, cell-based; conditions: human, KB cells (epidermoid carcinoma); read-out: Safety ratio
How it was run: (§7)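 Safety ratio is the mammalian-cell cytotoxicity IC50 (vero, KB or BC cells) divided by the antiplasmodial IC50 against P. falciparum K1CB1 (C59R+S108N DHFR). Parasites were grown in human erythrocytes (1.5% suspension, 1-2% parasitemia) at 37 °C, 3% CO2, with drug dilutions at 0.1% DMSO final. After 24 h, [3H]hypoxanthine was added for a further 18-24 h. IC50 came from sigmoidal incorporation curves.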

[30] = Safety ratio is cytotoxicity to BC cells/IC50 K1; assay type: toxicity, cell-based; conditions: human, BC cells (breast cancer); read-out: Safety ratio; how it was run: as §7
[31] = system: Vero; experiment: as §1; conditions: Chlorocebus sabaeus
[32] = target: Bifunctional dihydrofolate reductase-thymidylate synthase (Plasmodium falciparum K1) (UniProt P13922); experiment: Inhibition of the S108N mutant of dihydrofolate reductase (DHFR) relative to Pyr.; how it was run: as §2
[33] = Safety ratio is cytotoxicity to vero cells/IC50 KI.; assay type: toxicity, cell-based; conditions: monkey, read-out: Safety ratio; how it was run: as §7
[34] = system: Plasmodium falciparum; experiment: In vitro relative antiplasmodial activity (IC50) compared to Tmp against Plasmodium falciparum TM4/8.2 wild-type; assay type: functional
[35] = system: Plasmodium falciparum; experiment: Relative antiplasmodial activity (IC50) compared to Tmp against Plasmodium falciparum K1CB1 DHFR double-mutant (C59R/S108N); assay type: functional

Chain of Bifunctional dihydrofolate reductase-thymidylate synthase (Plasmodium falciparum K1), P13922 [UNDEFINED MUTATION] (P13922 whole entry, looked up, stated change not applied): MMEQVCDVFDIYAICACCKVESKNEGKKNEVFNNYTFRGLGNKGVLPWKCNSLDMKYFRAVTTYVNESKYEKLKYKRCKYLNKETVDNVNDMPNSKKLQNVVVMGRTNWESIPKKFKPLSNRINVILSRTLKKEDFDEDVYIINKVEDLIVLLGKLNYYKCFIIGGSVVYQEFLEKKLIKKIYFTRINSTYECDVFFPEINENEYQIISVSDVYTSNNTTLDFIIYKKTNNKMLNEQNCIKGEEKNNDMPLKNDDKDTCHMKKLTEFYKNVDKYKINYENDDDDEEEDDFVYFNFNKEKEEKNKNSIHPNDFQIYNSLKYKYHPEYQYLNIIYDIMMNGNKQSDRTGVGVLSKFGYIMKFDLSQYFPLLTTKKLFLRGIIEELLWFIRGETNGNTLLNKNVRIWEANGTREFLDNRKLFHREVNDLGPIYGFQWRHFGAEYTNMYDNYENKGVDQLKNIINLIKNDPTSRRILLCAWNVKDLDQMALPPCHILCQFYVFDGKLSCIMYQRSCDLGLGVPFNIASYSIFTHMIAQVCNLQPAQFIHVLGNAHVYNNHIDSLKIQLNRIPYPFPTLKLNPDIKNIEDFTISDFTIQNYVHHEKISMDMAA
Chain of Bifunctional dihydrofolate reductase-thymidylate synthase (Plasmodium falciparum K1) (P13922 whole entry, looked up): as the sequence (P13922 whole entry, looked up, stated change not applied) above
Chain of Bifunctional dihydrofolate reductase-thymidylate synthase (Plasmodium falciparum K1, UniProt P13922, S108N) (P13922 whole entry, looked up, stated change not applied): as above
Chain of Bifunctional dihydrofolate reductase-thymidylate synthase (Plasmodium falciparum K1, UniProt P13922) (P13922 whole entry): as the sequence (P13922 whole entry, looked up, stated change not applied) above

SMILES	IC50 [1]	IC50 [2]	Safety ratio [5]	Ratio [6]	IC50 [9]	Ratio [10]	Ki [11]	Ki [12]	IC50 [14]	Ratio [15]	selectivity ratio [23]	selectivity ratio [24]	selectivity ratio [25]	selectivity ratio [26]	Relative activity [27]	further results
Nc1ncc(Cc2ccc(OCCCOc3cc(Cl)c(Cl)cc3Cl)cc2)c(N)n1	45000 nM	> 50000 nM	15 and >17	26.1	> 50000 nM	1.2	39.1 nM	23.5 nM	3000 nM	43.4						Relative activity [3]: 0.2; Relative activity [4]: 0.2; selectivity ratio [7]: 13; selectivity ratio [8]: 13; Relative activity [13]: 0.09
CCc1nc(N)nc(N)c1-c1ccc(Br)cc1				105		500	44.3 nM	31.5 nM	50 nM	148						Relative activity [16]: 0.6; Relative activity [17]: 0.8; Relative activity [18]: 0.5; Relative activity [19]: 1.1; Relative activity [20]: 0.8
Nc1nc(N)c(-c2ccccc2)c(CCCc2ccccc2)n1	> 50000 nM	> 500000 nM	>250	1.8	> 500000 nM	11.5	2.4 nM	0.9 nM	200 nM	4.8	> 2500	> 2500	> 22	> 217	0.9	selectivity ratio [21]: > 217; NI [22]: inactive
COc1ccc(CCCc2nc(N)nc(N)c2-c2cccc(Cl)c2)cc1	3000 nM	> 500000 nM		1.8	15000 nM	6.8	6 nM	4 nM	400 nM	2.7					3.7	Ki [28]: > 5000 nM
COc1cc(COc2cc(Cc3cnc(N)nc3N)ccc2OCc2ccccc2)cc(OC)c1OC				2.5		0.9	503 nM	180 nM	19000 nM	41.5						Relative activity [3]: 2.1; Relative activity [4]: 1.4; Relative activity [13]: 1.2
COc1cc(Cc2cnc(N)nc2N)ccc1OCCCc1ccccc1	200000 nM	32000 nM	67	14.8	72000 nM	3.9	44.2 nM	26.6 nM	3000 nM	24.5	24	11	17			Relative activity [3]: 0.2; Relative activity [4]: 0.2; selectivity ratio [29]: 6; selectivity ratio [30]: 2.7; Relative activity [13]: 0.2
CCCCCCc1nc(N)nc(N)c1-c1ccccc1		268000 nM	857	4	113000 nM	21.7	0.7 nM	1.2 nM	60 nM	2.3	1880	4470	41	87	0.5	selectivity ratio [21]: 206; IC50 [31]: 55000 nM; Ki [28]: 15000 nM
Nc1nc(N)c(-c2cccc(Cl)c2)c(CCOCCCOc2ccccc2)n1	15000 nM	6100 nM	38	4.5	8100 nM	8.3	1.9 nM	1.8 nM	400 nM	4.7	20	15	4.5	2.5	0.7	selectivity ratio [30]: 1.8
CCc1nc(N)nc(N)c1-c1ccc(C(C)(C)C)cc1	100000 nM	56000 nM	172	110	87000 nM	6.5	127 nM	66.2 nM	600 nM	212	145	93.3		22		Relative activity [16]: 7.5; selectivity ratio [21]: 14.4; Relative activity [32]: 2.3; selectivity ratio [33]: 26; Relative activity [17]: 0.1; Relative activity [18]: 1; Relative activity [20]: 2.4
CCCOc1cc(Cc2cnc(N)nc2N)ccc1OCc1cc(OC)c(OC)c(OC)c1	13000 nM	56000 nM			180000 nM											NI [22]: inactive
CCOc1cc(Cc2cnc(N)nc2N)ccc1OCc1cc(OC)c(OC)c(OC)c1	34000 nM	139000 nM			102000 nM											NI [22]: inactive
COc1cc(Cc2cnc(N)nc2N)ccc1OCc1cc(OC)c(OC)c(OC)c1						92.7	8.7 nM	6.2 nM	300 nM							Relative activity [34]: 0.04; Relative activity [35]: 0.2
